A selection: hits, their analogues and other compounds. The true share with any hit is near 3.5%.
Wnt act: activates Wnt/beta-catenin signaling in a reporter cell assay; activator, plate reader; activation, % at 9.35 µM; actives 1.2% (n = 300,000); AID 743398; in the data active = activation above about 30%, passing the limit was not always enough; inconclusive = no clear call, values can overlap the other calls;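 note: 0% = neutral control wells and 100% = positive control wells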
MITF act: MITF TRPM1 promoter activation in melanoma cells; SK-MEL-5 TRPM1-promoter luciferase, 24 h; % of positive control, neutral wells = 0; actives 0.75% (n = 300,000); AID 588334; activation, % at 12.5 µM;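 active = mean activation of at least 80% with every replicate also reaching 80%; inconclusive = mean reaches 80% but some replicate falls short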;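 note: 0% = neutral control wells and 100% = parthenolide positive control wells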
HIV Env fusion: inhibitors of HIV Env-mediated cell fusion. AID 651610. actives 1.1% (n = 360,000). HeLa-JRFL Env/CEM21 cell fusion, luciferase. inhibition, % at 12.3 µM;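 active = mean replicate inhibition score of at least 50 and every replicate individually at or above 50; inconclusive = only one of the two criteria met; inactive = mean below 50 and not all replicates reaching 50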;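 note: 0% = plate neutral controls and 100% = maraviroc near 300 nM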
Cneo AK release: causes C. neoformans cell lysis | adenylate kinase release luminescence, 4 h; normalised: neutral wells 0, clomiphene wells 100 | lysis activity, % at 15 µM | actives 0.2% (n = 360,000) | AID 651654;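 active = mean lysis activity across replicates of at least 80%, whatever share of replicates individually reach that level; inactive = mean lysis activity below 80%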
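Assay system: log-phase C. neoformans yeast / Quantity: yeast cell density of 5 × 10^6 cells/mL / Medium: fresh YPD growth medium / Compound: single dose / Timing: static 4 h at 37 °C with compound, 1 h detection / Measured by: adenylate kinase release luminescence / Read-out: lysis from increased AK signal / Benchmarks: Clomiphene as positive lysis control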
esBAF inh: SWI/SNF esBAF complex inhibition; reporter increase, % at 12.5 µM; actives 2% (n = 350,000); mouse ES cells, Bmi1-luciferase knock-in reporter, 24 h; 100% = twice the neutral-well signal; in the data active = activation above about 40%; inconclusive = no clear call, values can overlap the other calls;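 note: 0% = median of the plate's neutral control wells and 100% = double that signal; a rise in the Bmi1 reporter signal indicates esBAF inhibition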
ERAP1 HTS inh: ERAP1 (human) enzyme inhibition; Q9NZ08; recombinant ERAP1, Leu-AMC fluorescence, 60 min; inhibition, % at 10.7 µM; actives 0.15% (n = 340,000); AID 652197;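 active = mean replicate inhibition of at least 30%, or all replicates individually reaching that 30% level; inactive = mean below 30% and not every replicate reaching it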;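 note: 0% = neutral control wells and 100% = L-leucinethiol positive control wells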
Target sequence (Q9NZ08 whole entry, looked up): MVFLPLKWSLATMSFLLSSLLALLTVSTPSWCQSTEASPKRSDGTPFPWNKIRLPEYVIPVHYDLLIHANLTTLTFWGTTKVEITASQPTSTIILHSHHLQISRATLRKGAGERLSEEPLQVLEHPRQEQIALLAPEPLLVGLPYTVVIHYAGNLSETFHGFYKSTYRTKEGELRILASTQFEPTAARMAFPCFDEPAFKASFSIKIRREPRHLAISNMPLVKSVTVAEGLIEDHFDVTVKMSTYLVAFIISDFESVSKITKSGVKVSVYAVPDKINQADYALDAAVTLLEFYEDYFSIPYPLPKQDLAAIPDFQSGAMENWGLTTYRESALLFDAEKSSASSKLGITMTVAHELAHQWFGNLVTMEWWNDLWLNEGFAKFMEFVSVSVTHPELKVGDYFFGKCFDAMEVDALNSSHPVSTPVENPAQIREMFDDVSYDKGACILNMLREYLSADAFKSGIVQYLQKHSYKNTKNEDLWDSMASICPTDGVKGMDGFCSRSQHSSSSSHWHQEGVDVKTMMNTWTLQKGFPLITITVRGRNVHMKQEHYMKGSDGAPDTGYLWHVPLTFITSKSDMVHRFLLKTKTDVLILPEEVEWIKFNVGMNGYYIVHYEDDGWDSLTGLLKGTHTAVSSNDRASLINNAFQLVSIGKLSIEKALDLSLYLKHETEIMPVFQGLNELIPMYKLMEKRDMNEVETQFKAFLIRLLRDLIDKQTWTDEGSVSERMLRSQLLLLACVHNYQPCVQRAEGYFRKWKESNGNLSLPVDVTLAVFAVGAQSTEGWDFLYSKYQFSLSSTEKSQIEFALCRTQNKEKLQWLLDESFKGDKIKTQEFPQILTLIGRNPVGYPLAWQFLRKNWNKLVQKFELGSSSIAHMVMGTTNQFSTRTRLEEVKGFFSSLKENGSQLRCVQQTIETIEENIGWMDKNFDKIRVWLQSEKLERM
The depositor's hits bear a star; ? = inconclusive; · = no result shown; [ ] = remark or other dose.

SMILES	Wnt act	MITF act	HIV Env fusion	Cneo AK release	esBAF inh	ERAP1 HTS inh
COc1ccc(-c2ccc3c(n2)CCCN3Cc2ccccc2C(F)(F)F)cc1	38*	·	-51	·	·	-2
COc1ccc(NC(=O)N(C)C[C@H]2Oc3c(NS(=O)(=O)c4ccc(C)cc4)cccc3C(=O)N([C@H](C)CO)C[C@H]2C)cc1	·	·	-2[16.7 µM]	0	4	1
O=C(NNC1=Nc2ccccc2SC1)c1ccc(F)cc1	3	4	-9	·	·	0
Cc1ccc(S(=O)(=O)N(C)C[C@H]2Oc3ccc(NC(=O)CCCCCC(=O)Nc4ccccc4N)cc3CC(=O)N([C@H](C)CO)C[C@@H]2C)cc1	·	·	16[16.7 µM]	-1	-4	-1
COc1ccc(S(=O)(=O)N2C[C@H](O)COC[C@@H]3O[C@@H](CC(=O)N[C@@H]4CCN(Cc5ccccc5)C4)CC[C@H]32)cc1	·	·	-9[16.7 µM]	0	-2	-2
COCCn1c(NC(=S)NC(=O)C2CC2)cc(=O)[nH]c1=O	-2	11	16	3	-7	0
Cc1cc(Cl)c2oc(C(=O)N3CCN(c4cccc(C)n4)CC3)c(C)c2c1	18	·	-35	4	74*	-3
Clc1ccccc1OCCCOc1cccc2cccnc12	17	·	-36	1	55*	1
Cn1c(=O)n(C)c2cc([N+](=O)[O-])c(N3CCN(C(=O)c4ccccc4)CC3)cc21	·	-17	55*	2	-5	·
Cc1cc(-n2c(C)cc(C(=O)CSc3ccccn3)c2C)no1	21	107*	-81	-1	76*	-1
O=C(c1cccc(F)c1)N1C[C@@H]2[C@H](c3ccccc31)[C@H](CO)N2C(=O)c1ccccn1	·	·	·	-1	-7	0
O=C(COC(=O)c1ccccc1-n1cnnn1)c1ccccc1	-1	7	-5	-4	11	-4
Cc1noc(C)c1C(=O)NC(C)C12CC3CC(CC(C3)C1)C2 (centres undefined)	-7	5	21	·	·	0
COc1ccc(Cl)cc1C(=O)Nc1ccc(Br)c(C)n1	20	5	-13	3	61*	4
O=c1[nH]c(CSc2nc3ccccc3[nH]2)nc2c1cnn2-c1ccccc1	-1	13	·	1	·	-1
O=C(C[C@@H]1CC[C@H](NC(=O)CCN2CCCCC2)[C@@H](CO)O1)Nc1ccc(-c2ccccc2)cc1	·	·	-4[16.7 µM]	5	-2	-4
C[C@@H]1CCCCO[C@@H](CN(C)Cc2ccccc2)[C@@H](C)CN([C@@H](C)CO)C(=O)c2cc(NS(=O)(=O)c3cn(C)cn3)ccc2O1	·	·	-7[16.7 µM]	2	-6	4
CCCNC(=O)Nc1ccc2c(c1)OC[C@@H](C)N(Cc1ccccn1)C[C@H](C)[C@@H](OC)CN(C)C2=O	·	·	·	-4	-1	2
O=C(CN1CCOCC1)N1CC[C@@H]2[C@@H](CO)Nc3ccc(-c4ccccc4F)cc3[C@@H]21	·	·	·	101*	4	·
O=C(O)c1ccc2c(c1)C(=O)N(c1ccc(C(=O)OCC(=O)c3ccccc3)cc1)C2=O	47*	·	1	-5	?	4
O=c1cc(-c2ccccc2F)oc2ccccc12	47*	·	-372	3	58*	·
Cc1nc2ccccc2cc1OCc1ccc(Cl)cc1	·	·	27	0	8	·
CC1Sc2ccc(C(=O)OCc3ccccc3Cl)cc2NC1=O (centres undefined)	?	186*	-84	0	·	2
C[C@@H]1CN([C@H](C)CO)C(=O)c2cc(C#C[C@@H](C)O)cnc2O[C@H]1CN(C)C(=O)CC1CC1	·	·	-31[16.7 µM]	26	4	0
C[C@@H]1CN([C@H](C)CO)C(=O)c2cc(NC(=O)CCCN(C)C)ccc2O[C@@H](C)CCCCO[C@@H]1CN(C)C(=O)Nc1ccccc1	·	·	-3[16.7 µM]	-4	-4	2
CC(=O)N(C)C[C@@H]1Oc2ncc(-c3ccc(C(=O)N(C)C)cc3)cc2C(=O)N([C@H](C)CO)C[C@H]1C	·	·	6[16.7 µM]	2	0	5
Cc1ccc(OC(=O)c2cccc([N+](=O)[O-])c2)c(-n2nc3ccccc3n2)c1	43*	76	-146	·	84*	·
CS(=O)(=O)Nc1ccc2c(c1)[C@@H]1C[C@@H](CC(=O)N3CCc4ccccc4C3)O[C@H](CO)[C@@H]1O2	·	·	63*[16.7 µM]	12	6	1
CC=Cc1ccc2n(c1=O)C[C@@H]1[C@@H](CO)[C@H](C(=O)NC3CCCC3)N(Cc3ccccc3)[C@H]21 (mixture of isomers)	·	·	·	0	-1	6
C[C@@H]1CCCCO[C@@H](CN(C)Cc2ccc(Cl)c(Cl)c2)[C@H](C)CN([C@H](C)CO)C(=O)c2cc(NC(=O)C3CCCCC3)ccc2O1	·	·	17[16.7 µM]	2	0	-3

Screening data from PubChem BioAssay.
